{
  "source": "ChEMBL document CHEMBL4138193",
  "about": "“Novel indole and triazole based hybrid molecules exhibit potent anti-adipogenic and antidyslipidemic activity by activating Wnt3a/β-catenin pathway” (Eur J Med Chem, 2018)",
  "key": {"Mus musculus [1]": {"species_on_record": "Mus musculus", "experiment": "Activation of Wnt3a/beta-catenin in mouse 3T3L1 cells assessed as down-regulation of CDK6 expression at 20 uM after 16 to 24 hrs by Western blot analysis", "assay_type": "cell-based", "procedure,_shortened": "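3T3-L1 cells given MDI differentiation media (0.5 mM IBMX, 5 µg/ml insulin, 250 nM dexamethasone) with or without 20 µM compound. Proteins isolated at 16 and 24 h and probed by Western blot for CDK2, CDK4, CDK6, cyclin D1 and D3. Densitometry normalized to actin, n=3, mean ± SD, Student t test.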"}, "Mus musculus [2]": {"species_on_record": "Mus musculus", "experiment": "Activation of Wnt3a/beta-catenin in differentiated mouse 3T3L1 cells assessed as down-regulation of PPARgamma mRNA expression at 20 uM by qRT-PCR analysis", "procedure,_shortened": "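3T3-L1 cells differentiated with IBMX/dexamethasone/insulin media with or without 20 µM compound over the differentiation period. RNA extracted with TRIZOL, 500 ng reverse-transcribed to cDNA, then quantitative real-time PCR. Three independent experiments run in triplicate, mean ± SD, one-way ANOVA with Bonferroni posttest.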"}, "Mus musculus [3]": {"species_on_record": "Mus musculus", "experiment": "Activation of Wnt3a/beta-catenin in mouse 3T3L1 cells assessed as down-regulation of FAS expression at 20 uM after 2 to 6 days in presence of FH353 by Western blot analysis", "assay_type": "cell-based"}, "Syrian golden hamster [4]": {"tested_on": "Syrian golden hamster", "experiment": "Anti-dyslipidemic activity in high fat diet-induced dyslipidemia Syrian Golden hamster model assessed as reduction in serum LDL levels at 100 mg/kg, po administered for 1 week followed by overnight fasting post last dose by clinical bio-analyzer analysis", "assay_type": "functional, organism-based", "conditions": "Mesocricetus auratus", "procedure,_shortened": "(§1)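 Male Syrian golden hamsters (8–10 wk, 100–120 g), 4 per group, given 45% kcal HFD for 4 days, then 100 mg/kg p.o. in 0.5% NaCMC daily for one week alongside HFD. Blood taken from retro-orbital plexus after overnight fast. TG, HDL, LDL, ALT, AST measured on a clinical bio-analyzer and NEFA by kit. Mean ± SEM, one-way ANOVA with Bonferroni.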"}, "Syrian golden hamster [5]": {"tested_on": "Syrian golden hamster", "experiment": "Anti-atherosclerotic activity in high fat diet-induced dyslipidemia Syrian Golden hamster model assessed as reduction in atherogenic index by measuring serum triglycerides to HDL ratio at 100 mg/kg, po administered for 1 week followed by overnight fasting post last dose by clinical bio-analyzer analysis", "assay_type": "functional, organism-based", "conditions": "Mesocricetus auratus", "procedure,_shortened": "as §1"}, "Syrian golden hamster [6]": {"tested_on": "Syrian golden hamster", "experiment": "Induction of reverse cholestrol transport in high fat diet-induced dyslipidemia Syrian Golden hamster model assessed as reduction in eWAT to body weight ratio at 100 mg/kg, po administered for 1 week", "assay_type": "functional, organism-based", "conditions": "Mesocricetus auratus", "procedure,_shortened": "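Male Syrian Golden hamsters on 45% kCal HFD, dosed 100 mg/kg p.o. in 0.5% NaCMC for one week, 4 per group. Food intake and body weight recorded daily. At the end, animals were saline-perfused and liver and eWAT were excised and weighed. Paraffin sections stained with H&E and imaged at 20x.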"}, "3T3-L1": {"tested_on": "3T3-L1", "experiment": "Upregulation of wnt3a protein expression in mouse 3T3L1 cells at 20 uM after 16 to 24 hrs by Western blot analysis", "assay_type": "functional, cell-based", "procedure,_shortened": "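3T3-L1 cells given MDI with or without 20 µM; protein harvested at 16 and 24 hr. Lysates in ice-cold buffer with protease and phosphatase inhibitors were BCA-quantified, run on 8–12% SDS-PAGE, transferred to nitrocellulose and probed overnight at 4 °C. Detection by chemiluminescence, normalized to β-actin; three independent experiments.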"}},
  "note": "Calls of active or inactive are those of the source. The rule behind the calls is not given here.",
  "data": [
    {"smiles": "Cc1ccc(S(=O)(=O)N(Cc2cn(Cc3cccc(F)c3F)nn2)Cc2cn(S(=O)(=O)c3ccc(C)cc3)c3ccccc23)cc1", "values": [
      {"measurement": "Activity", "setting": "Mus musculus [1]", "result": "Active"},
      {"measurement": "Activity", "setting": "Mus musculus [2]", "result": "Active"},
      {"measurement": "Activity", "setting": "Mus musculus [3]", "result": "inactive"},
      {"measurement": "Activity", "setting": "Syrian golden hamster [4]", "result": "Active"},
      {"measurement": "Activity", "setting": "Syrian golden hamster [5]", "result": "Active"},
      {"measurement": "Activity", "setting": "Syrian golden hamster [6]", "result": "Active"},
      {"measurement": "Activity", "setting": "3T3-L1", "result": "Active"}
    ]}
  ]
}
